Laboratory results: ChEMBL document CHEMBL4177624, “Rationally designed hecogenin thiosemicarbazone analogs as novel MEK inhibitors for the control of breast malignancies” (Bioorg Med Chem, 2017)

Tests used:
Type in all cases: functional, cell-based
MCF7 = assay: Antiproliferative activity against human MCF7 cells after 72 hrs by MTT assay; conditions: MCF7, 72 h
Outline: (§1)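 Six human breast carcinoma lines of differing molecular and phenotypic character were each exposed to a range of concentrations for 72 h. Proliferation was read by MTT. Results are given as mean percent viability, with IC₅₀ ± SEM calculated per cell line.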

T47D = assay: Antiproliferative activity against human T47D cells after 72 hrs by MTT assay; outline: as §1
SK-BR-3 = assay: Antiproliferative activity against human SKBR3 cells after 72 hrs by MTT assay; conditions: SK-BR-3, 72 h; outline: as §1
MDA-MB-468 = assay: Antiproliferative activity against human MDA-MB-468 cells after 72 hrs by MTT assay; conditions: MDA-MB-468, 72 h; outline: as §1
MDA-MB-231 = assay: Antiproliferative activity against human MDA-MB-231 cells after 72 hrs by MTT assay; conditions: MDA-MB-231, 72 h
Outline: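 MDA-MB-231 triple-negative breast cancer cells were exposed to a range of concentrations for 72 h. Proliferation was read by MTT. Results are given as mean percent viability versus concentration, with IC₅₀ ± SEM calculated from the curve.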

BT-474 = assay: Antiproliferative activity against human BT474 cells after 72 hrs by MTT assay; conditions: BT-474, 72 h; outline: as §1

IC50 (MCF7)	IC50 (T47D)	IC50 (SK-BR-3)	IC50 (MDA-MB-468)	IC50 (MDA-MB-231)	IC50 (BT-474)	Structure (SMILES)
6.4 µM	10.4 µM	9 µM	7.3 µM	6 µM	6.9 µM	C[C@@H]1CC[C@@]2(OC1)O[C@H]1C[C@H]3[C@@H]4CC[C@H]5C[C@@H](O)CC[C@]5(C)[C@H]4C/C(=N\NC(=S)Nc4c(Cl)cccc4Cl)[C@]3(C)[C@H]1[C@@H]2C
3.7 µM	6.1 µM	3.8 µM	4 µM	3.1 µM	4.5 µM	Cc1ccc(NC(=S)N/N=C2\C[C@H]3[C@@H](CC[C@H]4C[C@@H](O)CC[C@@]43C)[C@@H]3C[C@@H]4O[C@]5(CC[C@@H](C)CO5)[C@@H](C)[C@@H]4[C@@]23C)cc1
> 40 µM	> 40 µM	> 40 µM	> 40 µM	> 40 µM	> 40 µM	C[C@@H]1CC[C@@]2(OC1)O[C@H]1C[C@H]3[C@@H]4CC[C@H]5C[C@@H](OC(=O)c6cccc(C(F)(F)F)c6)CC[C@]5(C)[C@H]4CC(=O)[C@]3(C)[C@H]1[C@@H]2C
7.1 µM	10.2 µM	7.5 µM	7.5 µM	6.8 µM	8.8 µM	COc1ccccc1NC(=S)N/N=C1\C[C@H]2[C@@H](CC[C@H]3C[C@@H](O)CC[C@@]32C)[C@@H]2C[C@@H]3O[C@]4(CC[C@@H](C)CO4)[C@@H](C)[C@@H]3[C@@]12C
5.3 µM	7.8 µM	6.2 µM	5.9 µM	5.5 µM	7.5 µM	C[C@@H]1CC[C@@]2(OC1)O[C@H]1C[C@H]3[C@@H]4CC[C@H]5C[C@@H](O)CC[C@]5(C)[C@H]4C/C(=N\NC(=S)Nc4ccc5c(c4)OCO5)[C@]3(C)[C@H]1[C@@H]2C
9.1 µM	12 µM	9 µM	11.3 µM	8.5 µM	9.8 µM	C[C@@H]1CC[C@@]2(OC1)O[C@H]1C[C@H]3[C@@H]4CC[C@H]5C[C@@H](O)CC[C@]5(C)[C@H]4C/C(=N\NC(=O)Nc4ccc(Cl)cc4)[C@]3(C)[C@H]1[C@@H]2C
8 µM	11 µM	8.6 µM	8.2 µM	7.3 µM	10.8 µM	C[C@@H]1CC[C@@]2(OC1)O[C@H]1C[C@H]3[C@@H]4CC[C@H]5C[C@@H](O)CC[C@]5(C)[C@H]4C/C(=N\NC(=S)Nc4cc(C(F)(F)F)cc(C(F)(F)F)c4)[C@]3(C)[C@H]1[C@@H]2C
8 µM	10.3 µM	9.1 µM	8.4 µM	7.8 µM	9.3 µM	C[C@@H]1CC[C@@]2(OC1)O[C@H]1C[C@H]3[C@@H]4CC[C@H]5C[C@@H](O)CC[C@]5(C)[C@H]4C/C(=N\NC(=S)Nc4ccccc4)[C@]3(C)[C@H]1[C@@H]2C
7.9 µM	9.5 µM	8.8 µM	8 µM	7.5 µM	9 µM	C[C@@H]1CC[C@@]2(OC1)O[C@H]1C[C@H]3[C@@H]4CC[C@H]5C[C@@H](O)CC[C@]5(C)[C@H]4C/C(=N\NC(=S)Nc4ccc(Cl)cc4Cl)[C@]3(C)[C@H]1[C@@H]2C
> 40 µM	> 40 µM	> 40 µM	> 40 µM	> 40 µM	> 40 µM	C[C@@H]1CC[C@@]2(OC1)O[C@H]1C[C@H]3[C@@H]4CC[C@H]5C[C@@H](OC(=O)c6ccccc6Cl)CC[C@]5(C)[C@H]4CC(=O)[C@]3(C)[C@H]1[C@@H]2C
28 µM	29 µM	36 µM	33.4 µM	27 µM	30 µM	C[C@@H]1CC[C@@]2(OC1)O[C@H]1C[C@H]3[C@@H]4CC[C@H]5C[C@@H](OC(=O)c6ccc(F)cc6)CC[C@]5(C)[C@H]4CC(=O)[C@]3(C)[C@H]1[C@@H]2C
> 40 µM	> 40 µM	> 40 µM	> 40 µM	> 40 µM	> 40 µM	COc1ccccc1C(=O)O[C@H]1CC[C@@]2(C)[C@@H](CC[C@@H]3[C@@H]2CC(=O)[C@]2(C)[C@@H]4[C@H](C[C@@H]32)O[C@]2(CC[C@@H](C)CO2)[C@H]4C)C1
13.8 µM	20.9 µM	15.7 µM	15.3 µM	14 µM	19.2 µM	C[C@@H]1CC[C@@]2(OC1)O[C@H]1C[C@H]3[C@@H]4CC[C@H]5C[C@@H](O)CC[C@]5(C)[C@H]4C/C(=N\NC(=O)Nc4cccc(C(F)(F)F)c4)[C@]3(C)[C@H]1[C@@H]2C
2.5 µM	4.2 µM	2.9 µM	2.8 µM	2.3 µM	3.2 µM	Cc1cccc(C)c1NC(=S)N/N=C1\C[C@H]2[C@@H](CC[C@H]3C[C@@H](O)CC[C@@]32C)[C@@H]2C[C@@H]3O[C@]4(CC[C@@H](C)CO4)[C@@H](C)[C@@H]3[C@@]12C
30.3 µM	37.8 µM	33.4 µM	34.2 µM	29.1 µM	36.3 µM	C[C@@H]1CC[C@@]2(OC1)O[C@H]1C[C@H]3[C@@H]4CC[C@H]5C[C@@H](OC(=O)c6ccccc6)CC[C@]5(C)[C@H]4CC(=O)[C@]3(C)[C@H]1[C@@H]2C
3.7 µM	3.8 µM	4 µM	3.9 µM	3.2 µM	4.4 µM	C[C@@H]1CC[C@@]2(OC1)O[C@H]1C[C@H]3[C@@H]4CC[C@H]5C[C@@H](O)CC[C@]5(C)[C@H]4C/C(=N\NC(=S)Nc4ccc(C(F)(F)F)cc4)[C@]3(C)[C@H]1[C@@H]2C
33.2 µM	> 40 µM	34.7 µM	32.6 µM	25.7 µM	35 µM	C[C@@H]1CC[C@@]2(OC1)O[C@H]1C[C@H]3[C@@H]4CC[C@H]5C[C@@H](OC(=O)c6ccc(C#N)cc6)CC[C@]5(C)[C@H]4CC(=O)[C@]3(C)[C@H]1[C@@H]2C
10.4 µM	13.5 µM	12 µM	11.9 µM	9.2 µM	11.9 µM	C[C@@H]1CC[C@@]2(OC1)O[C@H]1C[C@H]3[C@@H]4CC[C@H]5C[C@@H](O)CC[C@]5(C)[C@H]4C/C(=N\NC(=O)Nc4ccccc4)[C@]3(C)[C@H]1[C@@H]2C
> 40 µM	> 40 µM	> 40 µM	> 40 µM	> 40 µM	> 40 µM	C[C@@H]1CC[C@@]2(OC1)O[C@H]1C[C@H]3[C@@H]4CC[C@H]5C[C@@H](OC(=O)c6ccco6)CC[C@]5(C)[C@H]4CC(=O)[C@]3(C)[C@H]1[C@@H]2C
5 µM	8.8 µM	4.7 µM	5.8 µM	3.8 µM	8.3 µM	CCc1ccccc1NC(=S)N/N=C1\C[C@H]2[C@@H](CC[C@H]3C[C@@H](O)CC[C@@]32C)[C@@H]2C[C@@H]3O[C@]4(CC[C@@H](C)CO4)[C@@H](C)[C@@H]3[C@@]12C
12 µM	15.1 µM	14.8 µM	12.8 µM	11.5 µM	11.8 µM	C[C@@H]1CC[C@@]2(OC1)O[C@H]1C[C@H]3[C@@H]4CC[C@H]5C[C@@H](O)CC[C@]5(C)[C@H]4C/C(=N\NC(=S)Nc4ccc(Cl)cc4)[C@]3(C)[C@H]1[C@@H]2C
5.9 µM	7 µM	5.7 µM	6.2 µM	5.5 µM	6.5 µM	C[C@@H]1CC[C@@]2(OC1)O[C@H]1C[C@H]3[C@@H]4CC[C@H]5C[C@@H](O)CC[C@]5(C)[C@H]4C/C(=N\NC(=S)Nc4ccccc4Cl)[C@]3(C)[C@H]1[C@@H]2C
5 µM	9 µM	5.5 µM	6.1 µM	4.3 µM	6.9 µM	C[C@@H]1CC[C@@]2(OC1)O[C@H]1C[C@H]3[C@@H]4CC[C@H]5C[C@@H](O)CC[C@]5(C)[C@H]4C/C(=N\NC(=S)Nc4ccccc4[N+](=O)[O-])[C@]3(C)[C@H]1[C@@H]2C
2.2 µM	2.4 µM	2.1 µM	2.7 µM	2.1 µM	3.1 µM	C[C@@H]1CC[C@@]2(OC1)O[C@H]1C[C@H]3[C@@H]4CC[C@H]5C[C@@H](O)CC[C@]5(C)[C@H]4C/C(=N\NC(=S)Nc4ccccc4C(F)(F)F)[C@]3(C)[C@H]1[C@@H]2C
4 µM	5.9 µM	4.5 µM	4.2 µM	5 µM	6.3 µM	C[C@@H]1CC[C@@]2(OC1)O[C@H]1C[C@H]3[C@@H]4CC[C@H]5C[C@@H](O)CC[C@]5(C)[C@H]4C/C(=N\NC(=S)Nc4ccc(F)cc4)[C@]3(C)[C@H]1[C@@H]2C
